{"source": "paper PMC9166452", "about": "(International Journal of Nanomedicine, 2022)", "key": {"[1]": {"assay": "In vitro release in simulated gastrointestinal fluids", "assay_type": "physicochemical"}, "[2]": {"assay": "Bidirectional transport across Caco-2 cell monolayers", "assay_type": "in vitro ADME", "conditions": "human, Caco-2", "in_short": "(§1)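 Monolayers of Caco-2 cells were grown on 0.4-μm polycarbonate Transwell inserts (2×10^5 cells/well) and used only after passing a TEER check. Free or TPGS-micelle test compound (2 μg/mL) was added apically or basolaterally and incubated 4 h at 37°C. Receiver fluid was assayed by HPLC. Verapamil was co-incubated 4 h. AP→BL transport was also run at 4°C. Papp = (dQ/dt)/(A·C0); ER = Papp(BL→AP)/Papp(AP→BL).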"}, "Caco-2 cell monolayers": {"system": "Caco-2 cell monolayers", "assay": "Bidirectional transport across Caco-2 cell monolayers", "assay_type": "in vitro ADME", "conditions": "AP→BL, 4°C", "in_short": "as §1"}, "P-glycoprotein (P-gp)": {"system": "P-glycoprotein (P-gp)", "assay": "Bidirectional transport across Caco-2 cell monolayers", "assay_type": "in vitro ADME", "conditions": "human, Caco-2, with verapamil 100 µM", "in_short": "as §1"}, "[3]": {"system": "subcutaneous xenografts of MDA-MB-231 cells", "assay": "Oral treatment of subcutaneous TNBC xenografts in nude mice", "assay_type": "in vivo, BALB/c nude mice", "in_short": "(§2)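 Female BALB/c nude mice (4 weeks old) received MDA-MB-231 cells (1×10^6/mouse) subcutaneously in the right thigh. At 50–100 mm3 they were randomised to PBS, free or micelle-loaded test compound, given 0.25 mg/kg by oral gavage every two days on days 0–14. Tumor size and body weight were taken every two days to day 17, then organs and tumors went to pathology/TUNEL. TIR was derived from mean tumor size, dosed vs control.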"}, "[4]": {"system": "orthotopic TNBC (MDA-MB-231 cells)", "assay": "Oral treatment combined with surgery on orthotopic TNBC in nude mice", "assay_type": "in vivo, BALB/c nude mice", "conditions": "after tumor resection surgery", "in_short": "(§3)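 MDA-MB-231 cells (1×10^6/mouse) were injected into the second right mammary gland of nude mice. Caliper volume was V = (a×b2)/2. At 80–100 mm3, tumors were resected under isoflurane, leaving 5–10% residual. Twenty mice were split into four arms (surgery plus PBS, blank TPGS micelles, free or micelle-loaded test compound), dosed orally at equal volume every two days on days 0–14. Tumor size and body weight were followed every two days to day 17. Organs, including jejunum and lungs, and tumors were then taken for histology.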"}, "In vivo toxicity [5]": {"assay": "In vivo toxicity", "design": "species or system BALB/c nude mice", "conditions": "0.25 mg/kg oral", "in_short": "as §2"}, "In vivo toxicity [6]": {"assay": "In vivo toxicity", "design": "species or system BALB/c nude mice", "conditions": "after tumor resection surgery, oral", "in_short": "as §3"}, "[7]": {"conditions": "oral, cited from earlier work"}, "[8]": {"conditions": "mice, oral administration; cited from earlier work"}, "[9]": {"conditions": "patients with advanced solid tumors"}}, "note": "Entries after “also recorded” stand apart in the source; their conditions may differ. Where a name gives a salt, the structure may show the parent alone."}
{"smiles": "O=C(CC1NCCCC1O)Cn1cnc2cc(Br)c(Cl)cc2c1=O", "note": "(stereo not shown) [HF, Halofuginone hydrobromide]", "values": [{"measurement": "cumulative release percentage (CRP) of HF", "setting": "[1]; simulated gastric fluids, from 0 to 8 hours", "result": 53.25, "unit": "%"}, {"measurement": "cumulative release percentage (CRP) of HF", "setting": "[1]; simulated gastric fluids, from 8 to 12 hours", "result": 19.6, "unit": "%"}, {"measurement": "cumulative release percentage (CRP) of HF", "setting": "[1]; simulated gastric fluids, within 24 hours", "result": 80.03, "unit": "%"}, {"measurement": "cumulative release percentage (CRP) of HF", "setting": "[1]; simulated intestinal fluids, from 0 to 8 hours", "result": 54.39, "unit": "%"}, {"measurement": "cumulative release percentage (CRP) of HF", "setting": "[1]; simulated intestinal fluids, from 8 to 12 hours", "result": 18.17, "unit": "%"}, {"measurement": "cumulative release percentage (CRP) of HF", "setting": "[1]; simulated intestinal fluids, within 24 hours", "result": 82.61, "unit": "%"}, {"measurement": "Papp A→B at 4 h, 2 μg/mL", "setting": "[2]", "result": "4.73 ± 0.28", "unit": "×10⁻⁶ cm/s"}, {"measurement": "Papp B→A at 4 h, 2 μg/mL", "setting": "[2]", "result": "8.72 ± 0.16", "unit": "×10⁻⁶ cm/s"}, {"measurement": "efflux ratio at 4 h, 2 μg/mL", "setting": "[2]", "result": 1.84}, {"measurement": "Papp at 4°C compared with 37°C", "setting": "Caco-2 cell monolayers", "result": "lower than those at 37 °C"}, {"measurement": "Papp A→B at 4 h, 2 μg/mL", "setting": "P-glycoprotein (P-gp)", "result": "6.25 ± 0.75", "unit": "×10⁻⁶ cm/s"}, {"measurement": "Papp B→A at 4 h, 2 μg/mL", "setting": "P-glycoprotein (P-gp)", "result": "5.9 ± 0.1", "unit": "×10⁻⁶ cm/s"}, {"measurement": "efflux ratio at 4 h, 2 μg/mL", "setting": "P-glycoprotein (P-gp)", "result": 0.94}, {"measurement": "tumor inhibition rate (TIR)", "setting": "[3]; 0.25 mg/kg HF, oral gavage, every two days on days 0–14", "result": "47.55% ± 1.32"}, {"measurement": "tumor size vs untreated mice", "setting": "[3]; 0.25 mg/kg oral, 12 days after oral administration", "result": "significant reduction in tumor size"}, {"measurement": "tumor necrosis (H&E staining)", "setting": "[3]; 0.25 mg/kg oral, tumor sections", "result": "larger necrotic area than those from the PBS group"}, {"measurement": "expression of Bcl-2, Bax and Caspase-3 in tumor (immunohistochemistry)", "setting": "[3]; 0.25 mg/kg oral, tumor tissues", "result": "markedly upregulated the expression of Bax and Caspase-3, and downregulated the expression of Bcl-2"}, {"measurement": "expression of Bcl-2, Bax and Caspase-3 in tumor (immunohistochemistry)", "setting": "[4]", "result": "regulated by HF and HTPM treatment"}, {"measurement": "lung metastasis (H&E, visual inspection)", "setting": "[4]", "result": "normal histological features without any tumors"}, {"measurement": "tumor growth vs PBS- and FTPM-treated groups", "setting": "[4]", "result": "significant delay in tumor growth"}, {"measurement": "tumor necrosis (H&E staining)", "setting": "[4]", "result": "larger necrotic area than those from the PBS- and FTPM-treated groups"}, {"measurement": "tumor inhibition rate (TIR)", "setting": "[4]; every two days on days 0–14", "result": "43.57% ± 1.15"}, {"measurement": "histology of jejunum / bleeding (H&E)", "setting": "In vivo toxicity [5]", "result": "jejunum hemorrhage"}, {"measurement": "body weight change", "setting": "In vivo toxicity [5]; every two days on days 0–14", "result": "caused the loss of body weight"}, {"measurement": "body weight change", "setting": "In vivo toxicity [6]", "result": "caused the loss of body weight; also recorded: significant loss of body weight"}, {"measurement": "histology of jejunum (H&E)", "setting": "In vivo toxicity [6]", "result": "jejunum bleeding; also recorded: jejunum congestion was found"}, {"measurement": "\"acute\" maximum tolerated dose (MTD)", "setting": "[7]; [9]", "result": 3.5, "unit": "mg/day"}, {"measurement": "dose-limiting toxicities (DLT)", "setting": "[7]; [9]", "result": "nausea, vomiting, and fatigue"}, {"measurement": "dose recommended for chronic administration in Phase II clinical studies", "setting": "[7]", "result": 0.5, "unit": "mg/day"}, {"measurement": "detection in plasma and red blood cells", "setting": "[8]", "result": "not detected in plasma and red blood cells"}, {"measurement": "persistence in kidneys, liver and lungs", "setting": "[8]", "result": "up to 48 hours"}]}
